# FAS-TE inh: blocks the thioesterase domain of human fatty acid synthase. P49327. recombinant FAS-TE, OMFH fluorogenic substrate, fluorescence endpoint. inhibition, % at 15 µM. 0.67% of 360,000 active;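 active = compounds whose normalised, plate-corrected inhibition of enzyme fluorescence in the single-dose primary screen is 50% or more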;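 also: 0% = DMSO with enzyme and 100% = substrate without enzyme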
# RanGTP-Impb inh: disruptors of Ran-importin-beta complex formation – biochemical, FRET, CFP-Ran, YFP-importin-beta, homogeneous, primary screen; cell-free CFP-Ran/YFP-importin-beta FRET ratio; inhibition, % (no concentration beside the values); 1.1% of 300,000 active; AID 2216;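 active = more than half of the replicate wells show a fall in the fluorescence ratio signal beyond about 16%, limit read from the data, passing the limit was not always enough; inconclusive = exactly half of the replicate wells pass the set limit; inactive = fewer than half of replicates pass the limit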;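 also: 0% = DMSO wells and 100% = Ran loaded with GDP instead of GTP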
# Runt-SMMHC FRET: blocks binding of human RUNX1 Runt domain to CBFb-SMMHC; Q01196+Q13951; inhibition, % at 20 µM; 0.74% of 220,000 active; AID 1434; Cerulean-Runt/Venus-CBFb-SMMHC FRET ratio 530/480, 1 h;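 active = mean inhibition across duplicate retests at 20 µM reaching about 50%, limit read from the data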;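 also: 0% = DMSO wells and 100% = wells with excess untagged CBFb-SMMHC; inhibitors lower the FRET ratio by blocking Runt binding to CBFb-SMMHC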
# Target sequence (Q01196 whole entry, looked up, the tested form may be a part): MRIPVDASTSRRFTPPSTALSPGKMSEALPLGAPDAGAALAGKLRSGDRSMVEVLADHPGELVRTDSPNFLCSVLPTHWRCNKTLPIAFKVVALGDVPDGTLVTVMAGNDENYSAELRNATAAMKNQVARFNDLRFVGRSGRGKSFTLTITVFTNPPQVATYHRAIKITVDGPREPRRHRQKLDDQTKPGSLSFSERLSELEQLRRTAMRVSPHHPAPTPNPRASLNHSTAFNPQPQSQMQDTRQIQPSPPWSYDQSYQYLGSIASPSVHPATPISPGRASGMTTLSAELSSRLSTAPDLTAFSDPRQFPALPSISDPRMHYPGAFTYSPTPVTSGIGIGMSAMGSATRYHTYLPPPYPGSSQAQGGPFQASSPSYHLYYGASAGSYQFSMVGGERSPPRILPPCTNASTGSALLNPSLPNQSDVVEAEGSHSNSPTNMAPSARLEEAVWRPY
# Target sequence (Q13951 whole entry, looked up, the tested form may be a part): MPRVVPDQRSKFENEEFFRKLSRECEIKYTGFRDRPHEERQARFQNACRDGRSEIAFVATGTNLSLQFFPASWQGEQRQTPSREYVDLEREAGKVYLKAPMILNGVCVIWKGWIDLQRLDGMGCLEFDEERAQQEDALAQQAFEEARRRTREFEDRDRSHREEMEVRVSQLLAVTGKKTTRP
# Runt-CBFb FRET: inhibitors of human RUNX1 Runt domain binding to CBFb; Cerulean-Runt/Venus-CBFb FRET ratio 530/480, 1 h; inhibition, % at 20 µM; 0.46% of 220,000 active; AID 1496;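 active = inhibition over about 50% at 20 µM in the single-dose screen, limit read from the data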;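 also: 0% = DMSO wells and 100% = excess unlabeled CBFb competitor control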
#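 test system = Cerulean-tagged RUNX1 Runt domain (FRET donor) fusion protein | reagent = Venus-CBFb binding partner, 100 nM | incubation = protein complex preformed 1 h, compound exposure 1 h, room temperature, dark | detection = FRET fluorescence | read-out basis = loss of energy transfer signal | controls = 5 µM unlabeled CBFb as full-inhibition high control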
# m-calpain inh: inhibitors of pig calpain II. purified calpain II, fluorogenic peptide substrate, 30 min. inhibition, % at 16 µM. 0.37% of 220,000 active. AID 1236;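 active = inhibition above about 50%, limit read from the data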
# * marks the source's active call; other numbers are inactive results; i = inactive; ? = inconclusive; . = not tested or not shown. This is a sample that favours compounds with a hit; in the whole collection about 2.1% have one here.
SMILES,FAS-TE inh,RanGTP-Impb inh,Runt-SMMHC FRET,Runt-CBFb FRET,m-calpain inh
CCOC(=O)CSc1nc2sc3c(c2c(=O)n1-c1ccccc1)CCN(C)C3,-2,4,.,.,.
COc1cc(/C=N/NC(=O)c2cccc([N+](=O)[O-])c2)cc(OC)c1O,8,-1,10,2,26
C=CCOc1ccc(/C=C(\C#N)C(=O)Nc2ccccn2)cc1,0,17*,.,.,.
Oc1ccc(N=C/C=C/c2cccc(Br)c2)cc1-c1nc2ccccc2s1,20,38*,29,23,-10
Cc1c(Cc2ccccc2)c(NCCCO)n2c(nc3ccccc32)c1C#N,6,?,78*,57*,-28
Cc1cc(-n2c(=O)c(C#N)cc3c(=O)n4cccc(C)c4nc32)no1,21,184*,60*,18,i
CCOC(=O)c1c2ccccc2[n+]([O-])n1[C@@H](C)C(N)=O,-10,-1,.,.,.
N#C[C@H]1[C@H](c2ccccc2)[C@](C#N)(C(=O)c2ccccc2)[C@@H]2C=Cc3ccccc3N21,.,47*,7,5,-90
CCOc1ccc2nc(N3CCOCC3)nc(C)c2c1,1,58*,79*,74*,i
CN(C)S(=O)(=O)c1ccc(NC(=O)C2CC(=O)N(Cc3ccccc3Cl)C2)cc1 (centres undefined),38,-1,.,.,.
O=C(CSc1nc2ccccc2c(=O)n1-c1ccccc1)N/N=C/C=C/c1ccccc1[N+](=O)[O-],23,2,-6,.,-74
COc1ccc(C2/C(=C(/O)c3ccc4c(c3)CC(C)O4)C(=O)C(=O)N2CCCN2CCOCC2)cc1OC (centres undefined),0,1,.,.,.
Cc1cccc(N2C(=O)c3cccc4c(N5CCCCC5)c([N+](=O)[O-])cc(c34)C2=O)c1C,21,5,7,6,0
CC(C)CN1C(=O)C(=O)N(CC(=O)NC(C)CCc2ccccc2)C1=O (centres undefined),-2,.,.,.,.
CCOC(=O)[C@@H]1[C@H]2COc3ccc(Br)cc3[C@@H]2N2C(=O)N(c3ccc(Br)cc3)C(=O)[C@]12C,72*,1,.,.,.
CC1(C)CC(=O)C=C(Nc2cccc(F)c2)C1,-2,28*,.,.,.
Cc1nn(-c2ccc(Cl)cc2)c2sc(C(=O)N3CCN(C(=O)c4ccco4)CC3)cc12,.,.,-3,-6,.
Cc1cc2c(=O)oc(-c3ccc(F)cc3)nc2s1,32,-1,.,.,-56
CCN(CC)S(=O)(=O)c1cc(NS(=O)(=O)c2ccccc2)ccc1C,4,3,3,1,56*
Cc1ccc(-c2nc(N)sc2-c2ccc(C)cc2)cc1,23,-1,2,5,62*
CC1=C(C#N)C(=O)OC(C)(C)C1,-6,72*,78*,32,-15
Cc1ccc(S(=O)(=O)c2cc3c(=O)n4cccc(C)c4nc3n(Cc3ccco3)c2=N)cc1C,.,.,65*,48,.
C[C@@H](C(=O)N1CCNCC1)n1cc(CCCN=C(N)N)nn1,-13,4,-1,1,-22
CCOC(=O)C(=O)Nc1cc([N+](=O)[O-])ccc1C,-4,-1,1,1,-13
CN(CC1CCCO1)S(=O)(=O)c1ccc(C(=O)Nc2nccs2)cc1 (centres undefined),-3,-3,2,1,-4
SMILES,FAS-TE inh,RanGTP-Impb inh,Runt-SMMHC FRET,Runt-CBFb FRET,m-calpain inh
Cc1ccc(S(=O)(=O)c2nnn3c2nc(N2CCCCC2)c2ccccc23)cc1,35,-2,2,-2,-74
O=C(Nc1cccc2c1CCCC2)c1ccccc1Br,-5,3,.,.,.
CCOC(=O)c1c(/N=C/c2ccc(O)cc2O)sc2c1CCC2,.,7,56*,23,-48
C/C(O)=c1/ccc2cccc3nc(C)nc1c23,-19,54*,.,-13,-402
O=C(Oc1ccc2c(-c3ccccc3)cc(=O)oc2c1)C1CCCCC1,21,2,1,2,56*
O=C(Nc1ncnc2c1C(c1ccccc1)c1c(ccc3ccccc13)O2)c1ccccc1 (centres undefined),96*,.,.,.,.
O=C(NCCO)c1ccc2[nH]c3c(c2c1)CCCC3,-4,18*,1,1,-8
Cc1cc(SCC(=O)c2cccs2)nc2c(C)cccc12,24,8,-2,-2,4
CC(=O)Nc1cc(C(=O)OC(C(=O)c2ccccc2)c2ccccc2)ccc1C (centres undefined),7,2,-2,-3,66*
